Measurements collected from several papers.
Lines come from different studies, so protocols differ.
PSMB8: Proteasome subunit beta type-8 (PSMB8, Homo sapiens, UniProt P28062)
DHODH: Dihydroorotate dehydrogenase (quinone), mitochondrial (DHODH, Homo sapiens, UniProt Q02127)
TYMS: Thymidylate synthase (TYMS, Homo sapiens, UniProt P04818)

Cc1cccn2c(Nc3ccc(Cl)cc3)c(-c3ccc(S(C)(=O)=O)cc3)nc12
IC50 (Prostaglandin G/H synthase 2 (PTGS2, Homo sapiens, UniProt P35354); enzyme activity, inhibitor): 0.14 µM

Cc1ncc(C(=O)N[C@@H](CC2CCC(C)CC2)C(=O)N[C@@H](CC(C)C)C(=O)N[C@H](/C=C/S(C)(=O)=O)Cc2ccc(CN)cc2)s1 (some centres unmarked)
IC50 (PSMB8; enzyme activity, inhibitor; lysate): > 10 µM

CCn1ncc2c1-c1cnc(N)c(c1)O[C@H](C)c1cc(F)ccc1-c1nn(C)nc1C2
IC50 (Ephrin type-A receptor 1 (EPHA1, Homo sapiens, UniProt P21709); enzyme activity, inhibitor, radiometric): 0.285 µM

COc1ccc(S(=O)(=O)ON=C2C=C(C)C(=O)C(C)=C2)cc1
IC50 (CREB-binding protein (CREBBP, Homo sapiens, UniProt Q92793); enzyme activity, inhibitor, radiometric): > 100 µM

CN1CCN(c2ccc(Nc3ncc4cc(C#N)c(=O)n(C5CCCC5)c4n3)cc2)CC1
IC50 (Dual specificity tyrosine-phosphorylation-regulated kinase 1A (DYRK1A, Homo sapiens, UniProt Q13627); enzyme activity, inhibitor): 0.807 µM

Cc1ncc(C(=O)N[C@H](C(=O)N[C@@H](CC(C)C)C(=O)N[C@H](/C=C/S(C)(=O)=O)Cc2ccc(CN)cc2)C2CCCCC2)s1
IC50 (PSMB8; enzyme activity, inhibitor; lysate): 3.14 µM

Cc1nc(NC2CCc3cc(Br)ccc3C2)c2c(C)noc2n1 (centres unmarked)
IC50 (DHODH; enzyme activity, inhibitor, absorbance): > 100 µM

CCOc1ccc2c(-c3cc(C)nc(Nc4cc(OC)cc(C(F)(F)F)c4)n3)cnn2n1
IC50 (Dual specificity tyrosine-phosphorylation-regulated kinase 3 (DYRK3, Homo sapiens, UniProt O43781); enzyme activity, inhibitor): > 10 µM

COC(=O)C1CCN(C(=O)c2ccc(NCc3cnc4nc(N)nc(N)c4n3)cn2)CC1
IC50 (TYMS; enzyme activity, inhibitor): 80 µM

Cc1cc(Nc2cc3ncccc3c(N[C@@H]3C[C@H]4CC[C@@H](C3)N4CCC#N)n2)n[nH]1
IC50 (Platelet-derived growth factor receptor beta (PDGFRB, Homo sapiens, UniProt P09619); target engagement in cells, inhibitor, BRET): > 10 µM

Cc1ncc(C(=O)N[C@@H](CC2CCCC3CCCCC32)C(=O)N[C@@H](CC(C)C)C(=O)N[C@H](/C=C/S(C)(=O)=O)Cc2ccc(CN)cc2)s1 (some centres unmarked)
IC50 (PSMB8; enzyme activity, inhibitor; lysate): 0.555 µM

Oc1ccc(Cl)cc1Nc1nc(NCC2CCCO2)c2ccccc2n1 (centres unmarked)
IC50 (Lysosomal acid glucosylceramidase (GBA1, Homo sapiens, UniProt P04062, R534H); enzyme activity, inhibitor, fluorescence; pH 5.9): 1.5 µM

Cc1ncc(C(=O)N[C@@H](CC(C)C)C(=O)N[C@@H](CC2CCCCC2)C(=O)N[C@H](/C=C/S(C)(=O)=O)Cc2ccc(CN)cc2)s1
IC50 (PSMB8; enzyme activity, inhibitor; lysate): > 10 µM

CCOC(=O)C1CCN(C(=O)c2ccc(N(C)Cc3cnc4nc(N)nc(N)c4n3)cc2)CC1
IC50 (TYMS; enzyme activity, inhibitor): 74 µM

Cc1nc(Nc2ccc(S(F)(F)(F)(F)F)cc2)c2c(C(F)(F)F)noc2n1
IC50 (DHODH; enzyme activity, inhibitor, absorbance): > 100 µM

CCCCCCCC(=O)N[C@H](CN1CCCC1)[C@H](O)c1ccc2c(c1)OCCO2
IC50 (Lysosomal acid glucosylceramidase (GBA1, Homo sapiens, UniProt P04062); enzyme activity, inhibitor): 15 µM

CC(=O)N[C@@H](CC(=O)O)C(=O)N[C@@H](CCC(=O)O)C(=O)N[C@H](C(=O)N[C@H](C=O)CC(=O)O)C(C)C
IC50 (Caspase-7 (CASP7, Homo sapiens, UniProt P55210); enzyme activity, inhibitor): 0.00175 µM

CC/C(=N\NC(=O)C(C)Nc1ccccc1)c1ccc(O)c(C)c1O (centres unmarked)
IC50 (Ribosomal protein S6 kinase beta-1 (RPS6KB1, Homo sapiens, UniProt P23443); enzyme activity, inhibitor): 0.0335 µM

C=C1/C(=C\C=C2/CCC[C@]3(C)[C@@H]([C@H](C)/C=C/[C@@H](O)C4CC4)CC[C@@H]23)C[C@@H](O)C[C@@H]1O
IC50 (Multidrug resistance-associated protein 1 (ABCC1, Homo sapiens, UniProt P33527); transporter uptake, inhibitor, radiometric; cell membranes): 12.3 µM

Cc1ncc(C(=O)N[C@@H](CC(C)C)C(=O)N[C@@H](CC2CCC(C)CC2)C(=O)N[C@H](/C=C/S(C)(=O)=O)Cc2ccc(CN)cc2)s1 (some centres unmarked)
IC50 (PSMB8; enzyme activity, inhibitor; lysate): > 10 µM

O=C1N[C@H]2n3c(cc(Br)c3Br)C(=O)N3CCC[C@]23N1 (racemic)
IC50 (Proteasome subunit beta type-8, chymotrypsin-like site (PSMB8, Homo sapiens, UniProt P28062); enzyme activity, inhibitor): 6.7 µM

CCOCc1nc(O)c(-c2nnc(Cc3ccc(Cl)cn3)o2)c(O)c1-c1c(OC)cccc1OC
IC50 (Alpha-1D adrenergic receptor (ADRA1D, Homo sapiens, UniProt P25100); ligand displacement, radioligand): > 30 µM

COC[C@@H](C)NC1CCC(Nc2cc(-c3cccc(NCC4(C#N)CCOCC4)n3)c(Cl)cn2)CC1 (some centres unmarked)
IC50 (Dual specificity tyrosine-phosphorylation-regulated kinase 1B (DYRK1B, Homo sapiens, UniProt Q9Y463); enzyme activity, inhibitor, FRET): 0.35 µM

Cc1nc(Nc2ccc(S(F)(F)(F)(F)F)cc2)c2c(C)noc2n1
IC50 (DHODH; enzyme activity, inhibitor, absorbance): > 50 µM

Nc1ncnc2c1ncn2[C@@H]1O[C@H](CSCCNC(=O)NCc2ccccc2)[C@@H](O)[C@H]1O
IC50 (Protein arginine N-methyltransferase 7 (PRMT7, Homo sapiens, UniProt Q9NVM4); enzyme activity, inhibitor, radiometric): < 2.4 µM

Cc1ncc(C(=O)N[C@@H](CC2CCC(C3CCCCC3)CC2)C(=O)N[C@@H](CC(C)C)C(=O)N[C@H](/C=C/S(C)(=O)=O)Cc2ccc(CN)cc2)s1 (some centres unmarked)
IC50 (PSMB8; enzyme activity, inhibitor; lysate): > 10 µM

CC(C)=CCC[C@@H](C)c1ccc(C)c(O)c1
IC50 (UDP-glucuronosyltransferase 1A1 (UGT1A1, Homo sapiens, UniProt P22309); enzyme activity, inhibitor; 90 min): 11.3 µM

Cc1ccc(NC(=O)c2ccc(C)c(C(F)(F)F)c2)cc1C#Cc1nn(C2CCC(O)CC2)c2ncnc(N)c12 (centres unmarked)
IC50 (Ephrin type-A receptor 7 (EPHA7, Homo sapiens, UniProt Q15375); enzyme activity, inhibitor, radiometric): 0.143 µM

COc1ccc(C[C@H](NC(=O)[C@H](C)NC(=O)CN2CCOCC2)C(=O)N[C@@H](CC2CCC(C(F)(F)F)CC2)C(=O)[C@@]2(C)CO2)cc1 (some centres unmarked)
IC50 (PSMB8; enzyme activity, inhibitor; lysate): 0.191 µM

Cc1cc(Nc2ccc(C(C)(C)C)cc2)n2ncnc2n1
IC50 (DHODH; enzyme activity, inhibitor): > 100 µM

COC1CCC(C[C@H](NC(=O)[C@H](CC(C)C)NC(=O)c2cnc(C)s2)C(=O)N[C@H](/C=C/S(C)(=O)=O)Cc2ccc(CN)cc2)CC1 (some centres unmarked)
IC50 (PSMB8; enzyme activity, inhibitor; lysate): > 10 µM

O=C(O)C1=CC(=C(c2ccc(O)c(C(=O)O)c2)c2ccc(O)c(C(=O)O)c2)C=CC1=O
IC50 (PFKM (Oryctolagus cuniculus, UniProt P00511); enzyme activity, inhibitor): 3.92 µM
